The values below come from PMC5308917 (Science translational medicine, 2017).

Data set [1] addresses 5-carboxyfluorescein (5-FAM)-labeled AXT107. The experiment in a line: fluorescence polarisation. (In general: Polarisation of emitted light reports the rotation of a fluorescent probe.)
A further data set relates to VEGFR2. The experiment in a line: Proteasomal inhibition by lactacystin and total VEGFR2. The data set is classed as cell-based, human. To be noted: 5 μM lactacystin with varying concentrations of AXT107.
Data set [2] relates to VEGF-induced vascular leakage. The experiment in a line: VEGF-induced leakage in rabbit eyes. Format: in vivo, rabbit (Dutch Belted). The method, boiled down: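 A single intravitreous dose of test compound (50 μg) or comparator (500 μg) was given in one eye, with vehicle in the fellow eye. VEGF (10 μg) was injected into both eyes on day 23, VFP done day 30, eyes rescanned without fluorescein day 43, VEGF (10 μg) reinjected both eyes day 53, VFP day 60. For VFP, 15 mg sodium fluorescein was given via ear vein. After 1 h, fluorescence was scanned retina-to-cornea, taking the AUC 5–7 mm in front of the retina.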

In a further data set the target is integrin αvβ3 (Homo sapiens, UniProt P05106+P06756). The experiment in a line: Fluorescence anisotropy, integrin αvβ3. Format: binding. Put shortly:
(§1)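 FAM-labelled test compound (10 nM, dissolved in DMSO; final DMSO 0.0005%) mixed with 0–75 nM soluble recombinant heterodimeric integrin in 50 mM tris pH 7.5, 1 mM CaCl2, 1 mM MgCl2, 100 mM NaCl. Incubated on ice at least 30 min to reach equilibrium. Anisotropy read with vertically polarized excitation at 470 nm, detecting vertical and horizontal emission at 540 nm.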

Data set [3] in a line: Non-GLP safety studies after intravitreous injection. The data set is classed as in vivo, rabbit. Particulars: independent Clinical Research Organization.
The target in a further data set is integrin α5β1 (Homo sapiens, UniProt P05556+P08648). The experiment in a line: Fluorescence anisotropy, integrin α5β1. The data set is classed as binding. Put shortly: as §1
Sequence of integrin α5β1 (P08648 42-995 limits assumed): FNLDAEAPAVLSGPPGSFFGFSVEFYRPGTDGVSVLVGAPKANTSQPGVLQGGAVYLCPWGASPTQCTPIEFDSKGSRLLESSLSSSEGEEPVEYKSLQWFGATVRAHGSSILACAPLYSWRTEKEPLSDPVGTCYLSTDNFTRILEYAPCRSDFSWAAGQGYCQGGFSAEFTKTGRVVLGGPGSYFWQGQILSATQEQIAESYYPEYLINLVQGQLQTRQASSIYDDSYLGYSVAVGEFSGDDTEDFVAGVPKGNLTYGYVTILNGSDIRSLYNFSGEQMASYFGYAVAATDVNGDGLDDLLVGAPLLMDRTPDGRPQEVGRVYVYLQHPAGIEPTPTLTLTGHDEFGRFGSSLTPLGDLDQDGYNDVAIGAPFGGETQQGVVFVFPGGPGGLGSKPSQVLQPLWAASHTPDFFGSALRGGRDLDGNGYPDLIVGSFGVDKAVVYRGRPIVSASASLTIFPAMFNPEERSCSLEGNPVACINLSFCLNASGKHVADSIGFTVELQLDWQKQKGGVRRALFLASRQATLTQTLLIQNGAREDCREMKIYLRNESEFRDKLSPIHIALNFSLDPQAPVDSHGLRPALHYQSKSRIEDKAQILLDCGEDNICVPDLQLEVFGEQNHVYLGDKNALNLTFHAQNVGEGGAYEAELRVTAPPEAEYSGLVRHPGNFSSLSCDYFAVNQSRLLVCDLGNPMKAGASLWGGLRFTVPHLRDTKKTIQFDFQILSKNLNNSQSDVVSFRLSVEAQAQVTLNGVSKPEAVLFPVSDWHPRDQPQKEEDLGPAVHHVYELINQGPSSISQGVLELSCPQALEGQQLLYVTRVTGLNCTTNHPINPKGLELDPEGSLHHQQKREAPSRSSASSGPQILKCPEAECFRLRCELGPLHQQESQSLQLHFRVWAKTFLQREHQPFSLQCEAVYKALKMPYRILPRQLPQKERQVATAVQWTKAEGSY
Sequence of integrin α5β1 (P05556 21-728 limits assumed): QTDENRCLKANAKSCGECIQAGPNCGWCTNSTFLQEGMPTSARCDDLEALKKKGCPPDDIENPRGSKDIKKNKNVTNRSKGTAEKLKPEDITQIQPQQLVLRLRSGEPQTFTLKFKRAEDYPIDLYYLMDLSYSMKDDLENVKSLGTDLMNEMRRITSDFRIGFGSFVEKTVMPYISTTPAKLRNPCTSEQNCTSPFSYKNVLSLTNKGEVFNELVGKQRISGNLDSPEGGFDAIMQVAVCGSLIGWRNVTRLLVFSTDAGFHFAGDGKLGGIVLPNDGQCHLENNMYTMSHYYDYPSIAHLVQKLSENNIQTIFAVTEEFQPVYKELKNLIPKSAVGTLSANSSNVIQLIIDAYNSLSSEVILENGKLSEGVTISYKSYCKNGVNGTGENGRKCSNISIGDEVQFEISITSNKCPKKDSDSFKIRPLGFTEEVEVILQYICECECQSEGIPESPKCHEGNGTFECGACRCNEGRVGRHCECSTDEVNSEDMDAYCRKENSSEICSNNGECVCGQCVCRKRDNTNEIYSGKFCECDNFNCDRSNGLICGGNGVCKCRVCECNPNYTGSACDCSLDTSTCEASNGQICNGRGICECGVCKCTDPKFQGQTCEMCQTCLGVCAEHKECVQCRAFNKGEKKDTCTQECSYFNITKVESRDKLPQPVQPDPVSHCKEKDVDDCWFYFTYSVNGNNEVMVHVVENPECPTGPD
A short description of data set [4]: Fundus photography after intravitreous injection. The data set is classed as in vivo, rabbit (Dutch Belted). The method, boiled down:
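Rabbits anaesthetized with IM ketamine (25 mg/kg) and xylazine (2.5 mg/kg), pupils dilated with 2.5% phenylephrine, conjunctiva cleaned with 5% povidone-iodine. Intravitreous injection of 50 μg test compound (or 500 μg comparator) in one eye and vehicle in the fellow eye. Fundus photographs taken 2 and 30 days after injection.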

Where no end group is shown, it is not given here.

Sequence of integrin αvβ3 (P06756 31-992 limits assumed): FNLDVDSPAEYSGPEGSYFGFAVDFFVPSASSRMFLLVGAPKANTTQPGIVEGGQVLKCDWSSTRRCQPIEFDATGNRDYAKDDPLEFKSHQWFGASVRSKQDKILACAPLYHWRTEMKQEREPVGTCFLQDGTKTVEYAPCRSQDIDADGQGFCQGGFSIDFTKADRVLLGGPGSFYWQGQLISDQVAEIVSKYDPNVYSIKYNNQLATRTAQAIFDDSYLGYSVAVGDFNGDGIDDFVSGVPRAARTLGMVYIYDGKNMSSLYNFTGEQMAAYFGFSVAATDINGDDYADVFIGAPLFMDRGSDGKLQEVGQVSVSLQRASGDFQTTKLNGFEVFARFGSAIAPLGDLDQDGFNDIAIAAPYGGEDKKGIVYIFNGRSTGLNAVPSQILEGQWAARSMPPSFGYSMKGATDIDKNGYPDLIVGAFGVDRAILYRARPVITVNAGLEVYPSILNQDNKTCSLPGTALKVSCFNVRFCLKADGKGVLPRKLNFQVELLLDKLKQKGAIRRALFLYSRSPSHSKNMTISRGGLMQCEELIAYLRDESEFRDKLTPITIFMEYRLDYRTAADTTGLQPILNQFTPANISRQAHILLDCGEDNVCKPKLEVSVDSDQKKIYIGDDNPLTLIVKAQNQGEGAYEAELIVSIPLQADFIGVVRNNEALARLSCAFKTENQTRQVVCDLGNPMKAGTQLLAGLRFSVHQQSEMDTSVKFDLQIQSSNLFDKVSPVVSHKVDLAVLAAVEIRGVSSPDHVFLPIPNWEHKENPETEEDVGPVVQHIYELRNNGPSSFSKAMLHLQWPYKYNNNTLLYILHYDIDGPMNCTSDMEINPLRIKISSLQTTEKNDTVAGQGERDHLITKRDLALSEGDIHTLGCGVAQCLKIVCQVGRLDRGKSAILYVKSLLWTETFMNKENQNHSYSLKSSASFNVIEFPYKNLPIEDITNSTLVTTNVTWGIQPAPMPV
Sequence of integrin αvβ3 (P05106 27-718 limits assumed): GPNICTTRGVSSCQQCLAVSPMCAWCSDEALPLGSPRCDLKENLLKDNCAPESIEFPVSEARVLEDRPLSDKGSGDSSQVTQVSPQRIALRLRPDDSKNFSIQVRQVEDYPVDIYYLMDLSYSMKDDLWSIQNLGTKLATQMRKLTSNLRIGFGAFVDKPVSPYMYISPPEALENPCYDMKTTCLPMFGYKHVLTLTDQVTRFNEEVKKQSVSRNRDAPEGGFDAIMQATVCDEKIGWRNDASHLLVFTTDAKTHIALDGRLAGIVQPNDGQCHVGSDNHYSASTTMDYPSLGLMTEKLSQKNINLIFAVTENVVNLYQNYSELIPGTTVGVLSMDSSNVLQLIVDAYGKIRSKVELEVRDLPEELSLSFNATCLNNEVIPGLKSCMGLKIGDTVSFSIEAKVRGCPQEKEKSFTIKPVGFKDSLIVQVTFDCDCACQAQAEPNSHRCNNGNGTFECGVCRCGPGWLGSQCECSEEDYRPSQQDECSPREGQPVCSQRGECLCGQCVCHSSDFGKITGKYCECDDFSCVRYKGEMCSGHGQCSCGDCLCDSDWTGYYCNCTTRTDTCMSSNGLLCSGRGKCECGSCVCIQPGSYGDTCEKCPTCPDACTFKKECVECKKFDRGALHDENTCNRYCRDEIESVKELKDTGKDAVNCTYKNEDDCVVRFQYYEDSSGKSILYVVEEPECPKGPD

By Kd is commonly meant a measure of binding affinity in units of concentration. A low value points to a tighter complex. “soluble, recombinant α5β1 heterodimeric integrin (from UniProt P08648 42-1049; P05556 21-728) (complex)”: the Kd in data set [1] was found to be 2.21 nM.
As for `CC(=O)N[C@@H](CSC(=O)[C@]1([C@@H](O)C(C)C)NC(=O)[C@H](C)[C@@H]1O)C(=O)O` [lactacystin], the “AXT107-induced degradation of VEGFR2” value in the data set on VEGFR2 is recorded as “reduced AXT107-induced degradation of VEGFR2”.
Regarding “aflibercept: a VEGF-neutralizing protein, which is standard care for patients with NVAMD”, the “fluorescein in the mid-vitreous, day 60 (representative VFP scans)” value in data set [2] (50 μg of AXT107 or 500 μg of aflibercept, VEGF rechallenge (10 μg) on day 53) is “higher levels”. The “leakage remaining at 60 days” value in data set [2] (50 μg of AXT107 versus 500 μg of aflibercept, P < 0.05) is 100%. In addition, the “leakage vs fellow eye controls, day 60 (in words)” value in data set [2] (500 μg of aflibercept, VEGF rechallenge (10 μg) on day 53, VFP day 60) is recorded as “not significantly reduced”.
“soluble, recombinant αvβ3 heterodimeric integrin (from UniProt P06756 31-1048; P05106 27-718) (complex)”: the equilibrium dissociation constant (Kd) in data set [1] was determined as 1.29 nM.
In the case of LRRFSTAPFAFIDINDVINF [AXT107], binding on integrin αvβ3 was characterised by a dissociation constant (Kd) of 1.29 nM. Moreover, in data set [3], the intraocular pressure entry is given as “no increase in intraocular pressure”, the “ocular media in the visual axis” value is reported as “no degradation of the ocular media in the visual axis” and the retinal toxicity result is recorded as “no retinal toxicity”. Further, the Kd at integrin α5β1 is 2.21 nM. The “gel-like depot in inferior vitreous, persistence” value in data set [4] (50 μg intravitreous, 30 days after injection) is “still present in the same location 30 days after injection”. In data set [4] (after intraocular injection, inferior vitreous), the “dissipation of gel-like depot” value is on record as “slowly dissipates over months”.
